ChEMBL document CHEMBL1129979, “Conformationally constrained deltorphin analogs with 2-aminotetralin-2-carboxylic acid in position 3” (J Med Chem, 1997)

Experiments:
Cavia porcellus = organism: Cavia porcellus; assay: The inhibitory concentration activity was measured on guinea pig ileum (GPI); assay type: functional
Procedure, shortened: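 Guinea pig ileum myenteric plexus-longitudinal muscle strips are mounted between platinum axial wire electrodes in Krebs bicarbonate at 37 °C, gassed with 95% O2/5% CO2, under 1 g tension. Strips are stimulated transmurally at 0.1 Hz, 1 ms, 40 V (supramaximal) and equilibrated 60 min before peptides are added. Single-dose dose-response curves are fitted to the Hill equation by least squares on mean data. IC50 is the concentration giving 50% reduction of contractions.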

Mus musculus = organism: Mus musculus; assay: The inhibitory concentration activity was measured on electrically induced contraction of the mouse vas deferens (MVD); assay type: functional
Procedure, shortened: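 Mouse vas deferens is mounted between platinum axial wire electrodes in Mg-free Krebs bicarbonate at 34 °C, gassed with 95% O2/5% CO2, under 0.5 g tension. After 15 min equilibration, it is stimulated transmurally at 0.1 Hz, 2 ms, 40 V (supramaximal). Dose-response curves are built by the single-dose method. IC50 is the concentration giving 50% reduction of contractions, from a Hill-equation least-squares fit of mean data.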

[1] = molecular target: Kappa-type opioid receptor (Rattus norvegicus, UniProt P34975)
Kappa-type opioid receptor, sequence (P34975 whole entry): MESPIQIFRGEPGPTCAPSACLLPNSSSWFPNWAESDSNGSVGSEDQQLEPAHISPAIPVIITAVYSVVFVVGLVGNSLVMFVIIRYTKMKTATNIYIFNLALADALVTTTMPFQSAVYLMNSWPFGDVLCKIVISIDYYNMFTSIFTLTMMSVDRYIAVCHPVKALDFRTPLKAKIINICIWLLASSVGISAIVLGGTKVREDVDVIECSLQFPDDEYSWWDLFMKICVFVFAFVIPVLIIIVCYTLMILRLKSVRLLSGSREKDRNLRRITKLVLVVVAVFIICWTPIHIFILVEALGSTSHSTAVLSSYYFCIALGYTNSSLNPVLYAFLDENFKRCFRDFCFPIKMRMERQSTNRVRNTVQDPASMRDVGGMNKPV

[2] = molecular target: T1, Delta-type opioid receptor (Rattus norvegicus, UniProt P33533); assay: The binding affinity was measured using [3H]-DIDII against Opioid receptor delta 1 of rat brain
T1 sequence (P33533 whole entry): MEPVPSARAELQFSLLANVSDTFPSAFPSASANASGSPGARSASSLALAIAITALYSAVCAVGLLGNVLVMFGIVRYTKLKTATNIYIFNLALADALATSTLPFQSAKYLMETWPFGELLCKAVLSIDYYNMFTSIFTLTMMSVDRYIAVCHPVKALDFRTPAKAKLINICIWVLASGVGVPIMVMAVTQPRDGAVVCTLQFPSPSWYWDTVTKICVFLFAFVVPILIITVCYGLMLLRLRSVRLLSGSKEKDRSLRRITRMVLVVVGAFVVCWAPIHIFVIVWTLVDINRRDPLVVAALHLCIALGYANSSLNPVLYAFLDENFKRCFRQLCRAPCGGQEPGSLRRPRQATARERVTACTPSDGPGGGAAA

[3] = molecular target: T1, Delta-type opioid receptor; assay: The binding affinity was measured using [3H]naltrindole against Opioid receptor delta 1 of rat brain
Mu-type opioid receptor = Mu-type opioid receptor (Rattus norvegicus, UniProt P33535); assay: The binding affinity was measured using [3H]- DAGO against Opioid receptor mu 1 of rat brain
Mu-type opioid receptor, sequence (P33535 whole entry): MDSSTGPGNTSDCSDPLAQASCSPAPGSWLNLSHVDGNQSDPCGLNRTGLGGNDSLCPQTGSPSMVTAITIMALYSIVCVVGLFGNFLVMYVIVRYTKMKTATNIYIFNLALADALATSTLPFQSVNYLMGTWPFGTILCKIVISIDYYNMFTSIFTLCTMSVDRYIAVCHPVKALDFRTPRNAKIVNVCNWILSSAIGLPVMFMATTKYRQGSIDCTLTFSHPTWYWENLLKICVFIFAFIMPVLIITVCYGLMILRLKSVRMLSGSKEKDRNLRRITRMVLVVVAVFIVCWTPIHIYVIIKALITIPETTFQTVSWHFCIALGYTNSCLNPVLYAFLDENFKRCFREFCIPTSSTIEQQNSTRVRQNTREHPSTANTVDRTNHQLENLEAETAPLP

[4] = molecular target: T1, Delta-type opioid receptor; assay: The binding affinity was measured using [3H]- TIPPsi against Opioid receptor delta 1

| Compound | IC50 (Cavia porcellus) [nM] | IC50 (Mus musculus) [nM] | Ki [1] [nM] | Ki [2] [nM] | Ki [3] [nM] | Ki (Mu-type opioid receptor) [nM] | Ki [4] [nM] |
| --- | --- | --- | --- | --- | --- | --- | --- |
| CC[C@H](C)[C@H](NC(=O)[C@H](CC(=O)O)NC(=O)[C@H](Cc1ccccc1)NC(=O)[C@@H](C)NC(=O)[C@@H](N)Cc1ccc(O)cc1)C(=O)N[C@H](C(=O)NCC(N)=O)[C@@H](C)CC | 4210 | 0.082 | > 10000 | 0.056 | 0.047 | 3220 | 0.018 |
| CC(C)[C@H](NC(=O)[C@H](CC(=O)O)NC(=O)[C@H](Cc1ccccc1)NC(=O)[C@H](C)NC(=O)[C@@H](N)Cc1ccc(O)cc1)C(=O)N[C@H](C(=O)NCC(N)=O)C(C)C | > 3000 | 0.32 |  |  |  |  |  |
| CC[C@H](C)[C@H](NC(=O)[C@H](CCC(=O)O)NC(=O)[C@]1(NC(=O)[C@@H](C)NC(=O)[C@@H](N)Cc2ccc(O)cc2)CCc2ccccc2C1)C(=O)N[C@H](C(=O)NCC(N)=O)[C@@H](C)CC | 19600 | 0.09 | > 10000 | 0.035 | 0.515 | 731 | 0.38 |
| CC[C@H](C)[C@H](NC(=O)[C@H](CCC(=O)O)NC(=O)[C@H](Cc1ccccc1)NC(=O)[C@@H](C)NC(=O)[C@@H](N)Cc1ccc(O)cc1)C(=O)N[C@H](C(=O)NCC(N)=O)[C@@H](C)CC | 67200 | 0.5 | > 10000 |  |  | 3190 |  |
